Experiment [1] concerns Mus musculus. As to the kind of experiment: Antiinflammatory activity in BALB/c mouse assessed as inhibition of LPS-induced TNF-alpha production at 10 mg/kg, ip pretreated for 3 days as single dose followed by LPS administration after 24 hrs by phycoerythrin staining based flow cytometry. The experiment is classed as functional, organism-based.
Experiment [2] has as its system Mus musculus. As to the kind of experiment: Antiinflammatory activity in BALB/c mouse assessed as inhibition of LPS-induced MCP-1 production at 10 mg/kg, ip pretreated for 3 days as single dose followed by LPS administration after 24 hrs by phycoerythrin staining based flow cytometry. The experiment is classed as functional, organism-based. A general note: Flow cytometry measures light scatter and fluorescence of single cells or particles in a stream.

Experiment [3] has as its system RAW264.7. Nature of the experiment: Antiinflammatory activity in mouse RAW264.7 cells assessed as inhibition of LPS-induced MCP-1 production at 50 uM after 24 hrs by phycoerythrin staining based flow cytometry. The experiment is classed as functional, cell-based. An outline of the steps:
(§1)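 Cytokine bead array on protein extracts of RAW 264.7 cells treated with LPS plus compound at 50 µM. Read-outs were IL-12, IL-6, TNF-α, MCP-1 and IFN-γ, referenced to LPS-treated cells. Mean ± SD, n = 3 independent experiments.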

Experiment [4] concerns RAW264.7. As to the kind of experiment: Antiinflammatory activity in mouse RAW264.7 cells assessed as inhibition of LPS-induced IL-12 production at 50 uM after 24 hrs by phycoerythrin staining based flow cytometry. It counts as functional, cell-based. A digest of the protocol:
as §1

The test system of experiment [5] is Mus musculus. As to the kind of experiment: Antiinflammatory activity in BALB/c mouse assessed as inhibition of LPS-induced IL-6 production at 10 mg/kg, ip pretreated for 3 days as single dose followed by LPS administration after 24 hrs by phycoerythrin staining based flow cytometry. It counts as functional, organism-based.
Experiment [6] concerns RAW264.7. As to the kind of experiment: Antiinflammatory activity in mouse RAW264.7 cells assessed as inhibition of LPS-induced IL-6 production at 50 uM after 24 hrs by phycoerythrin staining based flow cytometry. The experiment is classed as functional, cell-based. A digest of the protocol: as §1
The subject of experiment [7] is Mus musculus. Nature of the experiment: Antiinflammatory activity in BALB/c mouse assessed as inhibition of LPS-induced IL-12 production at 10 mg/kg, ip pretreated for 3 days as single dose followed by LPS administration after 24 hrs by phycoerythrin staining based flow cytometry. It counts as functional, organism-based.
For experiment [8], the system named is RAW264.7. As to the kind of experiment: Antiinflammatory activity in mouse RAW264.7 cells assessed as inhibition of LPS-induced […] production at 50 uM after 24 hrs by phycoerythrin staining based flow cytometry. It counts as functional, cell-based. A digest of the protocol: as §1
Experiment [9] concerns RAW264.7. As to the kind of experiment: Antiinflammatory activity in mouse RAW264.7 cells assessed as inhibition of LPS-induced iNOS production at 50 uM after 24 hrs by Western blot analysis. The experiment is classed as functional, cell-based. A digest of the protocol:
(§2)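 Protein was isolated from control, LPS, and LPS + compound (50 µM) RAW 264.7 cultures and immunoblotted. iNOS, COX-2 and phospho-NF-κB were quantified densitometrically against β-actin. Mean ± SD of 3 independent experiments, compared with LPS treatment.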

For experiment [10], the species on record is Mus musculus. Nature of the experiment: Inhibition of LPS-induced NFkappaB phosphorylation in mouse RAW264.7 cells at 50 uM after 24 hrs by Western blot analysis. It counts as cell-based. A digest of the protocol: as §2
The subject of experiment [11] is RAW264.7. Nature of the experiment: Antiinflammatory activity in mouse RAW264.7 cells assessed as inhibition of LPS-induced COX-2 production at 50 uM after 24 hrs by Western blot analysis. It counts as functional, cell-based. An outline of the steps:
as §2

Experiment [12] concerns Mus musculus. As to the kind of experiment: Antiinflammatory activity in BALB/c mouse assessed as inhibition of LPS-induced […] production at 10 mg/kg, ip pretreated for 3 days as single dose followed by LPS administration after 24 hrs by phycoerythrin staining based flow cytometry. It counts as functional, organism-based.
Experiment [13] relates to RAW264.7. Nature of the experiment: Antiinflammatory activity in mouse RAW264.7 cells assessed as inhibition of LPS-induced TNF-alpha production at 50 uM after 24 hrs by phycoerythrin staining based flow cytometry. The experiment is classed as functional, cell-based. An outline of the steps: as §1
For experiment [14], the system named is RAW264.7. As to the kind of experiment: Cytotoxicity against mouse RAW264.7 cells assessed as decrease in cell viability after 24 hrs by MTT assay. It counts as cell-based. Conditions: RAW264.7, 24 h. A digest of the protocol: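 RAW264.7 macrophage viability after compound exposure was measured by MTT assay. IC50 (µM) was calculated and reported with a 95% confidence interval.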
Background: Tetrazolium assays rely on reduction of a dye to a coloured formazan, in cell work by metabolically active cells.

Experiment [15] relates to RAW264.7. As to the kind of experiment: Antiinflammatory activity in mouse RAW264.7 cells assessed as inhibition of LPS-induced NO production after 24 hrs by Griess assay. The experiment is classed as functional, cell-based. To be noted: for pIC50: RAW264.7, 24 h. A digest of the protocol: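 LPS-stimulated RAW264.7 cells were co-treated with compound. Nitrite, a stable NO metabolite, was measured in culture medium with Griess reagent. IC50 (µM) was reported with a 95% confidence interval.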
A general note: Nitrite, measured by Griess reagent, commonly stands in for NO production.

In experiment [16] the test system is RAW264.7. Nature of the experiment: Selectivity index, ratio IC50 for cytotoxicity against mouse RAW264.7 cells to IC50 for antiinflammatory activity in mouse RAW264.7 cells. The experiment is classed as functional. A digest of the protocol: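 Ratio A/B in RAW 264.7 cells. A is the cytotoxicity IC50 from the MTT assay. B is the IC50 for inhibiting NO production in LPS-stimulated cells, with nitrite in the culture medium measured by Griess reagent. Both IC50s are reported with 95% confidence intervals.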

Experiment [17] deals with RAW264.7. As to the kind of experiment: Antiinflammatory activity in mouse RAW264.7 cells assessed as inhibition of LPS-induced ROS production after 24 hrs by CM-H2DCFDA dye based fluorescence assay. It counts as functional, cell-based. An outline of the steps: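 Intracellular ROS was measured in LPS-treated RAW 264.7 cells exposed to compounds at several doses. The read-out was mean fluorescence intensity, compared with LPS-treated cells. Data are mean ± SD of three independent experiments.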

Experiment [18] in a line: Antiviral activity against Influenza A virus A/WSN/33(H1N1) infected in MDCK cells preincubated for 1 hr followed by compound wash measured after 48 hrs by plaque reduction assay. The experiment is classed as functional, cell-based, Influenza A virus (A/WSN/1933(H1N1)).
Experiment [19] can be described thus: Antiviral activity against Influenza A virus A/WSN/33(H1N1) infected in MDCK cells at 50 uM preincubated for 15 mins measured after 1.5 days by CellTiter-Glo assay relative to control. The experiment is classed as functional, Influenza A virus (A/WSN/1933(H1N1)).
Experiment [20] concerns RAW264.7. As to the kind of experiment: Antiinflammatory activity in mouse RAW264.7 cells assessed as inhibition of LPS-induced TNF-alpha production at 30 uM after 24 hrs by phycoerythrin staining based flow cytometry. The experiment is classed as functional, cell-based. A digest of the protocol:
(§3)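 LPS-stimulated RAW 264.7 cells were co-treated with enantiomers at 30 µM. Cell protein extracts were analysed by cytometric bead array for IL-12, IL-6, TNF-α, MCP-1 and IFN-γ and compared with LPS-only cells. Mean ± SD of three independent experiments.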

Experiment [21] has as its system RAW264.7. Nature of the experiment: Antiinflammatory activity in mouse RAW264.7 cells assessed as inhibition of LPS-induced […] production at 30 uM after 24 hrs by phycoerythrin staining based flow cytometry. It counts as functional, cell-based. A digest of the protocol:
as §3

In experiment [22] the test system is RAW264.7. As to the kind of experiment: Antiinflammatory activity in mouse RAW264.7 cells assessed as inhibition of LPS-induced iNOS production at 30 uM after 24 hrs by Western blot analysis. It counts as functional, cell-based. An outline of the steps:
(§4)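 Immunoblot of protein from RAW 264.7 cells under control, LPS, and LPS + enantiomer (30 µM) conditions. COX-2, iNOS and phospho-NF-κB bands were quantified by densitometry and normalised to β-actin. Mean ± SD from 3 independent experiments; p-values are versus LPS-treated cells.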

The subject of experiment [23] is RAW264.7. As to the kind of experiment: Antiinflammatory activity in mouse RAW264.7 cells assessed as inhibition of LPS-induced IL-12 production at 30 uM after 24 hrs by phycoerythrin staining based flow cytometry. The experiment is classed as functional, cell-based. An outline of the steps:
as §3

For experiment [24], the species on record is Mus musculus. As to the kind of experiment: Inhibition of LPS-induced NFkappaB phosphorylation in mouse RAW264.7 cells at 30 uM after 24 hrs by Western blot analysis. The experiment is classed as cell-based. A digest of the protocol: as §4
Experiment [25] has as its system RAW264.7. Nature of the experiment: Antiinflammatory activity in mouse RAW264.7 cells assessed as inhibition of LPS-induced IL-6 production at 30 uM after 24 hrs by phycoerythrin staining based flow cytometry. It counts as functional, cell-based. A digest of the protocol: as §3
Experiment [26] concerns RAW264.7. As to the kind of experiment: Antiinflammatory activity in mouse RAW264.7 cells assessed as inhibition of LPS-induced COX-2 production at 30 uM after 24 hrs by Western blot analysis. It counts as functional, cell-based. A digest of the protocol:
as §4

The subject of experiment [27] is RAW264.7. Nature of the experiment: Antiinflammatory activity in mouse RAW264.7 cells assessed as inhibition of LPS-induced MCP-1 production at 30 uM after 24 hrs by phycoerythrin staining based flow cytometry. The experiment is classed as functional, cell-based. An outline of the steps: as §3

Structures are written as SMILES. pEC50, pIC50: −log10 of the molar value. Calls of active or inactive are those of the source. No cut-off for these calls is given here.

The term pIC50 denotes the negative decadic logarithm of the IC50, by convention in mol/L. As usually defined, the pEC50 is the negative decadic logarithm of the EC50, by convention in mol/L. A high value points to a small EC50.

Turning to `CC(=O)OC1CC[C@]2(SC(=O)c3ccc(F)cc3)C(=O)NC(=O)[C@H]12` (stereo partly drawn), the inhibition entry in the experiment with Mus musculus [1], with Mus musculus [2], in the experiment with RAW264.7 [3], in the experiment on RAW264.7 [4], with Mus musculus [5] and in the experiment with RAW264.7 [6] was “Active” throughout. In addition, the inhibition entry in the experiment on Mus musculus [7], in the experiment on RAW264.7 [8], in the experiment on RAW264.7 [9], in the experiment filed under Mus musculus [10], in the experiment on RAW264.7 [11] and in the experiment with Mus musculus [12] was “Active” in each case. In addition, in the experiment with RAW264.7 [13], the inhibition entry was “Active”. Further, the negative-log IC50 (pIC50) in the experiment on RAW264.7 [14] is 1.92; in the experiment with RAW264.7 [15], 4.46. The “Ratio IC50” value in the experiment on RAW264.7 [16] was found to be 353.8076. Also, the inhibition entry in the experiment on RAW264.7 [17] is “Dose-dependent effect”.
In [18], `CCOC(=O)C1=C[C@@H](OC(CC)CC)[C@H](NC(C)=O)[C@@H](N)C1.O=P(O)(O)O` [OSELTAMIVIR PHOSPHATE] showed a negative-log EC50 (pEC50) of 4.17. The same molecule had an Activity in [19] of 54%.
Regarding `CC(=O)SC1CC[C@]2(SC(C)=O)C(=O)NC(=O)[C@H]12` (stereo partly drawn), the inhibition result with Mus musculus [1], with Mus musculus [2], with RAW264.7 [3], in the experiment on RAW264.7 [4], with Mus musculus [5] and with RAW264.7 [6] was “Active” throughout. In addition, the inhibition result in the experiment with Mus musculus [7], in the experiment with RAW264.7 [8], with RAW264.7 [9], in the experiment listed under Mus musculus [10], with RAW264.7 [11] and in the experiment on Mus musculus [12] was “Active” throughout. In addition, the inhibition entry with RAW264.7 [13] was “Active”. Besides, the negative logarithm of the IC50 (pIC50) in the experiment on RAW264.7 [14] is 2.00; with RAW264.7 [15] it was 4.70. Further, the “Ratio IC50” value with RAW264.7 [16] is 505.4343. For the same molecule, the inhibition entry in the experiment with RAW264.7 [17] was “Dose-dependent effect”.
Regarding `CC(=O)O[C@H]1CC[C@@]2(SC(=O)c3ccc(F)cc3)C(=O)NC(=O)[C@@H]12`, the inhibition result in the experiment on RAW264.7 [20], in the experiment with RAW264.7 [21], in the experiment with RAW264.7 [22], with RAW264.7 [23], in the experiment filed under Mus musculus [24] and with RAW264.7 [25] was “Active” each time. Besides, the inhibition result in the experiment on RAW264.7 [26], in the experiment on RAW264.7 [15] and in the experiment on RAW264.7 [27] was “Active” in each case.
For the molecule `O=C(S[C@@]12CC[C@H](O)[C@@H]1C(=O)NC2=O)c1ccc(O)cc1`, the pIC50 with RAW264.7 [14] is 2.99; in the experiment with RAW264.7 [15], 4.14. The molecule further registered an Activity in [19] of 18.6%. Further, the “Ratio IC50” value in the experiment with RAW264.7 [16] is reported as 14.14.
`O=C(S[C@]12CC[C@H](O)[C@H]1C(=O)NC2=O)c1ccc(O)cc1`: the negative-log EC50 (pEC50) in experiment [18] was 3.95. Moreover, the negative-log IC50 (pIC50) with RAW264.7 [14] is 2.86. Further, in experiment [19], the Activity worked out at 30.9%. Moreover, the “Ratio IC50” value in the experiment with RAW264.7 [16] is 9.85.

Values taken from ChEMBL document CHEMBL4052621, “Identification of new anti-inflammatory agents based on nitrosporeusine natural products of marine origin” (Eur J Med Chem, 2017).
